Assay results of several laboratories.
Protocols differ between the studies behind these lines.
Target: Serine/threonine-protein kinase 33 (STK33, Homo sapiens, UniProt Q9BYT3)

SMILES | effect on | technique | concentration | remaining binding [%]
Nc1ncc2c(n1)-c1c([nH]c3ccc(C#CC4CC4)cc13)CCCC2 | binding | competition with immobilised ligand | 1 µM | 100
CCCCN(CCCC)C(=O)CN1C[C@@H](c2cc(OC)c3c(c2)OCO3)[C@H](C(=O)O)[C@H]1CC(C)(C)CCC | cell-free assay | competition with immobilised ligand | 1 µM | 100
O=C(c1ccc(Nc2nccc(-c3cc4ccccc4s3)n2)cc1)N1CCC(N2CCCC2)CC1 | binding | competition with immobilised ligand | 1 µM | 100
N[C@H]1CCN(c2nccc(-c3cnn4ncccc34)n2)C1 | binding |  | 1 µM | 0
O=C(Nc1c[nH]nc1C(=O)NC1CCNCC1)c1cc(F)cc(F)c1 | binding | competition with immobilised ligand | 1 µM | 100
CC1=C(C#N)C(c2ccc3c(c2)c(NC(=O)c2ccccc2C)nn3C)C(C#N)=C(C)N1 | cell-free assay | competition with immobilised ligand | 1 µM | 100
F[C@@H]1CCN(c2nccc(-c3cnn4ncccc34)n2)C1 | binding |  | 1 µM | 100
CC(=O)C1=C(C)N(c2cccc(C(F)(F)F)c2)C(=O)N[C@@H]1c1ccc(C#N)nc1 | cell-free assay | competition with immobilised ligand | 1 µM | 91.6
Cc1cnc(Nc2ccc(C(=O)N3CCC(N4CCCC4)CC3)cc2)nc1-c1cc2ccccc2s1 | binding | competition with immobilised ligand | 1 µM | 60
CNC(=O)[C@@H]1CC[C@@H](n2c(-c3ccc4cnccc4c3)nc3ccc(C(=O)NCc4cccc(C(N)=O)c4)cc32)C1 | binding | competition with immobilised ligand | 1 µM | 87
COc1ccnn2ncc(-c3ccnc(N(C)C)n3)c12 | binding |  | 1 µM | 99
C[C@@H](c1cccc(C#N)c1)n1cc(Cl)cc(C(N)=O)c1=N | cell-free assay | competition with immobilised ligand | 1 µM | 100
CN(C)c1ncc(F)c(-c2cnn3ncccc23)n1 | binding |  | 1 µM | 100
C[C@@H](c1ccc(-n2cnc3c(N)ncnc32)cc1)N1CCc2nn(C)c(Cc3ccccc3)c2C1=O | binding | competition with immobilised ligand | 0.1 µM | 100
CC(=O)N1CCC(c2ccc(C(=O)NC3=NCCN3)cc2C(F)(F)F)CC1 | cell-free assay | competition with immobilised ligand | 1 µM | 100
C[C@@H]1CCN(c2nccc(-c3cnn4ncccc34)n2)C1 | binding |  | 1 µM | 88
O=C(NCc1ncc(C(F)(F)F)cc1Cl)c1ccc2c(c1)C1(CCS(=O)(=O)CC1)[C@H](C1CC1)N2S(=O)(=O)c1ccc(F)cc1 | cell-free assay | competition with immobilised ligand | 1 µM | 100
COc1ncc2cc3ccccc3nc2c1C#N | cell-free assay | competition with immobilised ligand | 5 µM | 91
O=C(Nc1ccc(Oc2ccc(F)cc2)cc1)N1CCc2ncccc2[C@H]1c1ccc(F)cc1 | cell-free assay | competition with immobilised ligand | 1 µM | 50
CN(C)c1nccc(-c2cnn3ncccc23)n1 | binding |  | 1 µM | 75
O=C(NCCCN1CCOCC1)c1ccc(Nc2nccc(-c3cc4ccccc4s3)n2)cc1 | binding | competition with immobilised ligand | 1 µM | 80
FC(F)(F)Oc1cccc(-c2cnc3ccc(-c4ccncc4)nn23)c1 | binding | competition with immobilised ligand | 5 µM | 72
CCN1CCN(Cc2ccc(C(=O)Nc3ccc(C)c(Oc4ccc5c(c4)CC(=O)N5)c3)cc2C(F)(F)F)CC1 | binding | competition with immobilised ligand | 1 µM | 100
